Results from ChEMBL document CHEMBL1135207, “Novel route to the synthesis of peptides containing 2-amino-1'-hydroxymethyl ketones and their application as cathepsin K inhibitors” (Bioorg Med Chem Lett, 2002).

Legend:
Cathepsin B = Cathepsin B (Homo sapiens, UniProt P07858); assay: Binding affinity against cathepsin B
Procathepsin L = Procathepsin L (Homo sapiens, UniProt P07711); assay: Binding affinity of compound was evaluated against cathepsin L.
Method in brief: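 Then Z-Phe-Arg-AMC 10 µM (at Km) added. AMC release followed kinetically (ex355/em460) at room temperature, with inhibitor-free controls. Apparent Ki by Morrison or Henderson tight-binding fit.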

Cathepsin S = Cathepsin S (Homo sapiens, UniProt P25774); assay: Binding affinity of compound was evaluated against cathepsin S.
Cathepsin K = target: T1, Cathepsin K (Homo sapiens, UniProt P43235); assay: Binding affinity against cathepsin K
T1 sequence (P43235 whole entry): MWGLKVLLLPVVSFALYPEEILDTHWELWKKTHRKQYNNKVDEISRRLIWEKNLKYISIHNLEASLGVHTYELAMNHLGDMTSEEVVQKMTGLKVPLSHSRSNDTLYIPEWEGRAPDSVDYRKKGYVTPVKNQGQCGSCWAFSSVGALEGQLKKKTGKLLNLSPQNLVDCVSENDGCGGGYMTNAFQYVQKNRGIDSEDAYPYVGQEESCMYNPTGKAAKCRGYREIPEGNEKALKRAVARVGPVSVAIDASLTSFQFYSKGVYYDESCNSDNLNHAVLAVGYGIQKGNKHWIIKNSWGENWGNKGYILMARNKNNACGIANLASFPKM

Sequence of Cathepsin S (P25774 whole entry): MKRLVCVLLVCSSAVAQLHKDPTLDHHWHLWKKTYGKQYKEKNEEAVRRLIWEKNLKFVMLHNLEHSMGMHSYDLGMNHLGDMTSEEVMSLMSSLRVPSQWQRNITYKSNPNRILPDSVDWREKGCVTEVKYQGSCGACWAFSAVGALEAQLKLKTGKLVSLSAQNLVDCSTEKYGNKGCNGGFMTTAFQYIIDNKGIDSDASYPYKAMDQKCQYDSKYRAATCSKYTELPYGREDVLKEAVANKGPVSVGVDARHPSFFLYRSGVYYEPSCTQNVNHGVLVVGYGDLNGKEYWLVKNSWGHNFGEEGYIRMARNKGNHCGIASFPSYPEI
Sequence of Procathepsin L (P07711 whole entry): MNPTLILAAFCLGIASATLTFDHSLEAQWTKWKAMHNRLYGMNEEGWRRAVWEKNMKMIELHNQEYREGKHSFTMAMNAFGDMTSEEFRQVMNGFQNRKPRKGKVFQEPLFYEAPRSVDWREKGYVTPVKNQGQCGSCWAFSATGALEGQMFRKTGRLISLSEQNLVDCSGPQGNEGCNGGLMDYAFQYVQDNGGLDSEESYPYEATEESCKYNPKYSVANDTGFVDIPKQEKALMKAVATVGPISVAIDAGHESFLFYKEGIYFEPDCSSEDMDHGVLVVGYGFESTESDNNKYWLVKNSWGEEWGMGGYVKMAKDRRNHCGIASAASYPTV

SMILES	Ki (Cathepsin B) [nM]	Ki (Procathepsin L) [nM]	Ki (Cathepsin S) [nM]	Ki (Cathepsin K) [nM]
CC(C)C[C@H](NC(=O)OCc1ccccc1)C(=O)N[C@@H](CCc1ccccc1)C(=O)CO	34700	640	188	25
CC(=O)[C@H](CCc1ccccc1)NC(=O)[C@H](CC(C)C)NC(=O)OCc1ccccc1	519000			1440
COCC(=O)[C@H](CCc1ccccc1)NC(=O)[C@H](CC(C)C)NC(=O)OCc1ccccc1	> 150000	22300	1960	607
CCOCC(=O)[C@H](CCc1ccccc1)NC(=O)[C@H](CC(C)C)NC(=O)OCc1ccccc1	> 150000	16700	4500	947
CCC(C)[C@H](NC(=O)OCc1ccccc1)C(=O)N[C@@H](CCc1ccccc1)C(=O)CO (some centres not stated)	32200	3000	811	67
CC(C)C[C@H](NC(=O)OCc1ccccc1)C(=O)N[C@@H](CCc1ccccc1)C(=O)COCc1ccccc1	119000	6340	451	1000

Stronger by Ki (Cathepsin B), values ahead:

Ki (Cathepsin B) [nM]	Ki (Procathepsin L) [nM]	Ki (Cathepsin S) [nM]	Ki (Cathepsin K) [nM]	SMILES
1950	17	46	3	CC(C)C[C@H](NC(=O)c1ccc(CN)cc1)C(=O)N[C@@H](CCc1ccccc1)C(=O)CO
1440	790	88	111	CCC(C)[C@H](NC(=O)c1cccc(C(N)=O)c1)C(=O)N[C@@H](CCc1ccccc1)C(=O)CO (some centres not stated)
1250	130	460	20	CCCC[C@H](NC(=O)[C@@H](NC(=O)c1ccc(CN)cc1)C(C)CC)C(=O)CO (some centres not stated)
1140	760	110	110	CCCC[C@H](NC(=O)[C@@H](NC(=O)c1cccc(C(N)=O)c1)C(C)CC)C(=O)CO (some centres not stated)
270	81	180	4	CCC(C)[C@H](NC(=O)c1cccc(CN)c1)C(=O)N[C@@H](CCc1ccccc1)C(=O)CO (some centres not stated)
